Activity calls are given as the source filed them. The calls are words filed in the database; no cut-off is given here.
Experiments:
Format in all cases: cell-based
[1] = system: Cystic fibrosis transmembrane conductance regulator (Homo sapiens), P13569 [F508del]; experiment: Synergistic corrector activity at CFTR F508-del mutant (unknown origin) expressed in human CFBE41o cells harboring HS-YFP preincubated for 24 hrs followed by forskolin/genistein stimulation for 30 mins in presence of VX-809 by fluorescence assay
Procedure, shortened: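 CFBE41o- cells co-expressing F508del-CFTR and HS-YFP treated 24 h with compound (2, 10 or 25 μM) together with VX-809 (1 μM), then stimulated 30 min at 37 °C with forskolin (20 μM) and genistein (50 μM). Iodide influx (final 100 mM) measured as HS-YFP quenching rate.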

[2] = system: Cystic fibrosis transmembrane conductance regulator (Homo sapiens), P13569 [F508del]; experiment: Potentiator activity at CFTR F508-del mutant (unknown origin) expressed in human CFBE41o cells harboring HS-YFP assessed as increase in forskolin-stimulated aninon permeability up to 25 uM after 30 mins by fluorescence assay
Procedure, shortened: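 F508del-CFTR/HS-YFP CFBE41o- cells were rescued by 24 h incubation at 27 °C, then exposed 30 min to forskolin (20 μM) plus test compound in PBS. Iodide added to final 100 mM; HS-YFP quenching rate (initial slope dF/dt) from exponential fit of final 10 s, normalized to initial background-subtracted fluorescence; compared with forskolin alone.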

[3] = biological target: Cystic fibrosis transmembrane conductance regulator (Homo sapiens, UniProt P13569, F508DEL); experiment: Corrector activity at CFTR F508-del mutant (unknown origin) expressed in human CFBE41o cells harboring HS-YFP preincubated for 24 hrs followed by forskolin/genistein stimulation for 30 mins by fluorescence assay
Sequence of Cystic fibrosis transmembrane conductance regulator (P13569 as listed by the source): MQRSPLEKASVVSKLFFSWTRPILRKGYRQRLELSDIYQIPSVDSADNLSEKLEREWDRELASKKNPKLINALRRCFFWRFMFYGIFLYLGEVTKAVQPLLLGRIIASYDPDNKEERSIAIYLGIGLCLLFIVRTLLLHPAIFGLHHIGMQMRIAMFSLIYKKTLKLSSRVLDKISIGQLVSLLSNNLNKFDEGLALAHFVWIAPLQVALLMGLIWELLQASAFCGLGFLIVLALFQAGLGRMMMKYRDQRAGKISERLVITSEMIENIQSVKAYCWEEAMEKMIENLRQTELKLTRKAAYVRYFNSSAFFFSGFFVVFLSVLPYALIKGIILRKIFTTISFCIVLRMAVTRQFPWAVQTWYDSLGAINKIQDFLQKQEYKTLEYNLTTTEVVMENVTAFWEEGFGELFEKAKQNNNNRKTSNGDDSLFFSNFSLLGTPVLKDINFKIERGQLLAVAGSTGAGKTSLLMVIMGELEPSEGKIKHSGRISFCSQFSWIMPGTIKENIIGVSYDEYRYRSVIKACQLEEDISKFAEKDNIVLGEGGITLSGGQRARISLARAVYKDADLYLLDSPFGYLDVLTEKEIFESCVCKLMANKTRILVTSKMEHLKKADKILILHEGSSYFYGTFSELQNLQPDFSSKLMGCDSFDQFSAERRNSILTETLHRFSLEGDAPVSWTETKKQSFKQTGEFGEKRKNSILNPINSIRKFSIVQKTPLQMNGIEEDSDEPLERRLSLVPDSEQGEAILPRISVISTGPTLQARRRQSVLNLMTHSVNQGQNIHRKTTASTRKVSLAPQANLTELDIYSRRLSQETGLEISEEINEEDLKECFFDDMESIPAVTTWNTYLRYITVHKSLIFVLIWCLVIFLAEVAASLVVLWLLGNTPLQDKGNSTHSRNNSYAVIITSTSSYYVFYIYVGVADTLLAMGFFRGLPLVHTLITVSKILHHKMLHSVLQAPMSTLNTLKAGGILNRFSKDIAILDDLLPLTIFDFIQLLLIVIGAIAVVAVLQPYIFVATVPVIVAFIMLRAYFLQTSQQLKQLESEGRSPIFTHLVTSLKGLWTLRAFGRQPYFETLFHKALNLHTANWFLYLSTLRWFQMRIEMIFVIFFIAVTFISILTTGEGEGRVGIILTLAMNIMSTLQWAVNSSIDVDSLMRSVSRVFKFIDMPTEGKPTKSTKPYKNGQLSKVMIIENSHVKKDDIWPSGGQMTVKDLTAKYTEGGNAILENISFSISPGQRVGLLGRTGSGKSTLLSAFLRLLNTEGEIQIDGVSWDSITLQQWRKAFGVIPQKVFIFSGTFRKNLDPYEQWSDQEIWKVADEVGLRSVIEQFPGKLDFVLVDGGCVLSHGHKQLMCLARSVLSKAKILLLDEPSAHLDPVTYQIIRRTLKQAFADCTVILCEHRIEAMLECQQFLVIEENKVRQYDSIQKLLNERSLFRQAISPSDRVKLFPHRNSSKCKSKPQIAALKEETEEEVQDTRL

Sequence of Cystic fibrosis transmembrane conductance regulator (Homo sapiens), P13569 [F508del] (P13569 as listed by the source): as above

Row | Structure (SMILES) | Activity [1] | Activity [2] | EC50 ([3]; read-out: EC50) | EC50 ([3]; read-out: pEC50 (converted))
1 | CC(=O)Nc1ccc(-c2csc(NC(=O)C3(c4ccc5c(c4)OCO5)CC3)n2)cc1 | inactive | inactive | > 5 µM | > 5.01 µM
2 | COc1ccc(C(=O)N2CCN(c3nc4cc(C)cc(C)c4cc3C#N)CC2)cc1 |  |  |  | 100 µM
3 | CCN(C(C)=O)C1CCN(c2nc(-c3ccccn3)nc3c2CN(Cc2ccc(Cl)cc2)CC3)C1 (configuration not stated) |  |  |  | 100 µM
4 | Fc1ccc(CN2CCc3nc(-c4ccccn4)nc(NCCCN4CCCC4)c3C2)cc1 |  |  |  | 0.2 µM
5 | COc1ccc(Cl)cc1Nc1nc(-c2sc(NC(=O)C(C)(C)C)nc2C)cs1 |  |  |  | 0.708 µM
6 | O=C(Nc1nc(-c2ccc(Cl)cc2)cs1)C1(c2ccc3c(c2)OCO3)CC1 | inactive | inactive | 2.9 µM | 
7 | Cc1sc(NC(=O)C2(c3ccc4c(c3)OCO4)CC2)nc1-c1ccc(F)cc1 | inactive | inactive | 0.9 µM | 
8 | CC(=O)c1sc(NC(=O)C2(c3ccc4c(c3)OCO4)CC2)nc1C | inactive | inactive |  | 
9 | Cc1sc(NC(=O)C2(c3ccc4c(c3)OC(F)(F)O4)CC2)nc1-c1ccc(Br)cc1 | inactive | inactive | 3.8 µM | 
10 | Cc1cc(C)c2cc(C#N)c(N3CCN(C(=O)c4cccnc4)CC3)nc2c1 |  |  |  | 100 µM
11 | O=C(Nc1nc(-c2cccc(O)c2)cs1)C1(c2ccc3c(c2)OC(F)(F)O3)CC1 | inactive | inactive | 1.3 µM | 
12 | Cc1sc(NC(=O)C2(c3ccc4c(c3)OCO4)CC2)nc1-c1ccc(O)cc1 | inactive | inactive | 3.9 µM | 
13 | NC(=O)C1CCN(c2nc(-c3cccnc3)nc3c2CN(Cc2ccccc2)CC3)CC1 |  |  |  | > 100 µM
14 | O=C(O)c1ccc(-c2csc(NC(=O)C3(c4ccc5c(c4)OCO5)CC3)n2)cc1 | inactive | inactive | > 5 µM | > 5.01 µM
15 | Cc1cc(C)c2cc(C#N)c(NCCNC(=O)c3ccccc3)nc2c1 |  |  |  | > 100 µM
16 | Cc1cc(C)c2cc(C#N)c(NCCCNC(=O)c3ccncc3)nc2c1 |  |  |  | 13.2 µM
17 | Cc1sc(NC(=O)C2(c3ccc4c(c3)OCO4)CC2)nc1-c1ccc(Br)cc1 | inactive | inactive | 1.9 µM | 
18 | CCOC(=O)c1sc(NC(=O)C2(c3ccc4c(c3)OCO4)CC2)nc1-c1ccc(Cl)cc1 | inactive | inactive | 0.9 µM | 
19 | C=CCc1cc(-c2sc(NC(=O)C(C)(C)C)nc2C)nn1C(=O)Nc1ccccc1 |  |  |  | 3.02 µM

Row | Structure (SMILES) | Activity [1] | Activity [2] | EC50 ([3]; read-out: EC50) | EC50 ([3]; read-out: pEC50 (converted))
20 | Cc1sc(NC(=O)C2(c3ccc4c(c3)OCO4)CC2)nc1-c1ccccc1 | inactive | inactive | 1.6 µM | 
21 | COc1ccc(NC(=O)c2cc(-c3sc(NC(=O)C(C)(C)C)nc3C)n(-c3ccc(Br)cc3)n2)cc1 |  |  |  | 3.39 µM
22 | Cc1sc(NC(=O)C2(c3ccc4c(c3)OCO4)CC2)nc1-c1ccc(Cl)cc1 | inactive | inactive | 2.9 µM | 
23 | Cc1nc(NC(=O)C(C)(C)C)sc1-c1cc(Cc2ccccc2)n(C(=O)NCc2ccccc2)n1 |  |  |  | 0.759 µM
24 | O=C(Nc1nc(-c2cccc(Cl)c2)cs1)C1(c2ccc3c(c2)OCO3)CC1 | inactive | inactive | 8.2 µM | 
25 | O=C(Nc1nc(-c2cccc(F)c2)cs1)C1(c2ccc3c(c2)OCO3)CC1 | inactive | inactive | 2.1 µM | 
26 | Cc1cc(C)c2cc(C#N)c(N3CCN(C(=O)c4ccccn4)CC3)nc2c1 |  |  |  | 100 µM
27 | CN1CCN(CCCNc2nc(-c3cccnc3)nc3c2CN(Cc2ccccc2)CC3)CC1 |  |  |  | > 100 µM
28 | O=C(Nc1nc(-c2ccc(I)cc2)cs1)C1(c2ccc3c(c2)OCO3)CC1 | inactive | inactive | 1.2 µM | 
29 | Cc1cc(C)c2cc(C#N)c(N3CCN(C(=O)c4ccncc4)CC3)nc2c1 |  |  |  | 100 µM
30 | NC(=O)CN1CCN(c2nc(-c3cccnc3)nc3c2CN(Cc2ccccc2)CC3)CC1 |  |  |  | 100 µM
31 | CCOC(=O)n1nc(-c2sc(NC(=O)C(C)(C)C)nc2C)cc1Cc1ccccc1 |  |  |  | 8.51 µM
32 | COc1ccc(NC(=O)n2nc(-c3sc(NC(=O)C(C)(C)C)nc3C)cc2Cc2cc(Cl)ccc2OC)cc1 |  |  |  | 1 µM
33 | O=C(Nc1nc(-c2cccc(Cl)c2)cs1)C1(c2ccc3c(c2)OC(F)(F)O3)CC1 | inactive | inactive |  | 
34 | COc1ccccc1C(=O)N1CCN(c2nc3cc(C)cc(C)c3cc2C#N)CC1 |  |  |  | 100 µM
35 | COc1cccc(C(=O)N2CCN(c3nc4cc(C)cc(C)c4cc3C#N)CC2)c1 |  |  |  | 100 µM
36 | Cc1sc(NC(=O)C2(c3ccc4c(c3)OCO4)CC2)nc1-c1cccc(Cl)c1 | inactive | inactive | 2.3 µM | 
37 | CSc1cccc(NC(=O)C2(c3ccc4c(c3)OCO4)CC2)c1 | inactive | inactive | 8 µM | 
38 | Cc1cc(C)c2cc(C#N)c(NCCNC(=O)c3ccccn3)nc2c1 |  |  |  | > 100 µM

Row | Structure (SMILES) | Activity [1] | Activity [2] | EC50 ([3]; read-out: EC50) | EC50 ([3]; read-out: pEC50 (converted))
39 | O=C(Nc1nc(-c2ccc(Br)cc2)cs1)C1(c2ccc3c(c2)OCO3)CC1 | inactive | inactive | 4.9 µM | 
40 | CN(C)CCN1CCN(c2nc(-c3ccncc3)nc3c2CN(Cc2ccccc2)CC3)CC1 |  |  |  | 100 µM
41 | Cc1cc(C)c2cc(C#N)c(NCCCNC(=O)c3ccccn3)nc2c1 |  |  |  | 100 µM
42 | CN(C)CCN1CCN(c2nc(-c3ccccn3)nc3c2CN(S(=O)(=O)c2ccccc2)CC3)CC1 |  |  |  | 100 µM
43 | O=C(c1ccccc1)c1sc(NC(=O)C2(c3ccc4c(c3)OCO4)CC2)nc1-c1ccccc1 | inactive | inactive | 0.087 µM | 
44 | CC(=O)NCCCNc1nc(-c2ccccn2)nc2c1CN(Cc1ccc(F)cc1)CC2 |  |  |  | 0.2 µM
45 | COc1ccc(CN2CCc3nc(-c4ccccn4)nc(N4CCN(CCN(C)C)CC4)c3C2)cc1 |  |  |  | 100 µM
46 | C=CCc1cc(-c2sc(NC(=O)C(C)(C)C)nc2C)nn1C(=O)Nc1ccc(OC)cc1 |  |  |  | 0.933 µM
47 | COc1ccc(Cl)cc1Cc1cc(-c2sc(NC(=O)C(C)(C)C)nc2C)nn1C(=O)N1CCOCC1 |  |  |  | 1 µM
48 | CN1CCN(CCCNc2nc(-c3ccncc3)nc3c2CN(Cc2ccccc2)CC3)CC1 |  |  |  | 100 µM
49 | Cc1sc(NC(=O)C2(c3ccc4c(c3)OC(F)(F)O4)CC2)nc1-c1cccc(Cl)c1 | inactive | inactive | 5.4 µM | 
50 | COc1ccccc1C(=O)NCCCNc1nc2cc(C)cc(C)c2cc1C#N |  |  |  | > 100 µM
51 | CN(C)CCN1CCN(c2nc(-c3ccccn3)nc3c2CN(Cc2ccc(F)cc2)CC3)CC1 |  |  |  | 100 µM
52 | Cc1sc(NC(=O)C2(c3ccc4c(c3)OCO4)CC2)nc1-c1ccc(C(=O)O)cc1 | inactive | inactive | 2.9 µM | 
53 | CCOC(=O)c1sc(NC(=O)C2(c3ccc4c(c3)OCO4)CC2)nc1-c1ccc(Br)cc1 | inactive | inactive | 0.3 µM | 
54 | CN(C)CCN1CCN(c2nc(-c3cccnc3)nc3c2CN(Cc2ccccc2)CC3)CC1 |  |  |  | > 100 µM
55 | COc1ccc(Cl)cc1Cc1cc(-c2sc(NC(=O)C(C)(C)C)nc2C)nn1C(=O)NCCO |  |  |  | 3.02 µM
56 | CN(C)CCN1CCN(c2nc(-c3ccccn3)nc3c2CN(C(=O)c2ccccc2)CC3)CC1 |  |  |  | 100 µM

From ChEMBL document CHEMBL4145449, “Synthesis and biological evaluation of novel thiazole- VX-809 hybrid derivatives as F508del correctors by QSAR-based filtering tools” (Eur J Med Chem, 2018)
